Experimental data reported in ChEMBL document CHEMBL1629705, “PSI-7851, a pronucleotide of beta-D-2'-deoxy-2'-fluoro-2'-C-methyluridine monophosphate, is a potent and pan-genotype inhibitor of hepatitis C virus replication” (Antimicrob Agents Chemother, 2010).

Tests used:
[1] = target: T1, DNA polymerase subunit gamma-1 (Homo sapiens, UniProt P54098); test: Inhibition of human DNA polymerase gamma assessed as incorporation of [alpha-32P]dCTP up to 1mM preincubated for 30 mins by whatman DE81 paper binding assay
T1 sequence (P54098 whole entry): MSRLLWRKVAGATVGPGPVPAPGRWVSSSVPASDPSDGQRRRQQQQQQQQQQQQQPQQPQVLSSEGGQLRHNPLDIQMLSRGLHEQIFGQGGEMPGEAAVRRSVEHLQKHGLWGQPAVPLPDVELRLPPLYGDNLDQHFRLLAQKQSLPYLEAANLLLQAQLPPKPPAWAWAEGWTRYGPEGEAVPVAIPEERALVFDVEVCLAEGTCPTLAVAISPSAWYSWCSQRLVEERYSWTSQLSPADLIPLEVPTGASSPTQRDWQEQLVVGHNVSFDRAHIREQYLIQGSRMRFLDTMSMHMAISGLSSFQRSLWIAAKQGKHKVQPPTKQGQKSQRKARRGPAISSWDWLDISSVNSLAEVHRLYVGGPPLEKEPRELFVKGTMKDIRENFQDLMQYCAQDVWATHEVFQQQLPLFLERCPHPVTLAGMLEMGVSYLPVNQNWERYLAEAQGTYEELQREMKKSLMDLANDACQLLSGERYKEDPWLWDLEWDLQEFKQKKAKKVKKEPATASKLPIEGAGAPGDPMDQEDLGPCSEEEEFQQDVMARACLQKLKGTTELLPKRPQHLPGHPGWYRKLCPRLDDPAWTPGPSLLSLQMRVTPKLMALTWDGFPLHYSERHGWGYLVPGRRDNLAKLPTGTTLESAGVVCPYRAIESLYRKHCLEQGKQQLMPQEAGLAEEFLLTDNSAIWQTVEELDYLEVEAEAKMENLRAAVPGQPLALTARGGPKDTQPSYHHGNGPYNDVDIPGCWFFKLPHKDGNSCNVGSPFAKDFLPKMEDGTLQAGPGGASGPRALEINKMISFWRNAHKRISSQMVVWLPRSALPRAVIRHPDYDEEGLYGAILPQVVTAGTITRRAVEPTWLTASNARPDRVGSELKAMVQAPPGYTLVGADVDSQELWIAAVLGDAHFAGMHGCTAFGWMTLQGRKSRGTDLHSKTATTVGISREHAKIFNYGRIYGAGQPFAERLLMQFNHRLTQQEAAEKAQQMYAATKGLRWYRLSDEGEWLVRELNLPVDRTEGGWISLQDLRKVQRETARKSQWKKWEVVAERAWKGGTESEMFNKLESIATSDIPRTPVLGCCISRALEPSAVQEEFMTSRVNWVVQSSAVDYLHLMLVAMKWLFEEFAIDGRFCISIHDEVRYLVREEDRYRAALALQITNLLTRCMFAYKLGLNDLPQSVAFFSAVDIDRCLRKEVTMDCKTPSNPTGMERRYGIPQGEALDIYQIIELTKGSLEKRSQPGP
How it was run: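 Human DNA polymerase α (20 μg/ml) or γ (50 μg/ml) in 50 mM Tris pH 7.5, 50 mM NaCl, activated calf thymus DNA, 20 μM each dNTP, [α-32P]dCTP, 5 mM MgCl2. Nucleotide inhibitor up to 1 mM. 37°C, quenched with EDTA at 30 min. Product measured by DE81 paper binding; IC50 by nonlinear fit.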

[2] = target: T2, DNA-directed RNA polymerase II subunit RPB1 (Homo sapiens, UniProt P24928); test: Inhibition of human RNA polymerase 2
How it was run: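 In vitro transcription by HeLa nuclear extract from CMV immediate-early promoter DNA. Mix: 400 μM ATP, CTP and UTP, 16 μM GTP, [α-32P]GTP, 3 mM MgCl2, in 20 mM HEPES pH 7.9 buffer with KCl, EDTA, DTT and glycerol. Inhibitor up to 1 mM. 30°C for 60 min. RNA purified, run on 6% sequencing gel and quantified by phosphorimager.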

[3] = tested on: Hepatitis C virus; test: Antiviral activity against Hepatitis C virus H77 harboring Htat protein assessed as viral RNA level by quantitative real-time PCR; type: functional, organism-based, Hepacivirus hominis; settings: genotype 1a H77
[4] = tested on: Influenza A virus; test: Antiviral activity against Influenza A virus (A/Brisbane/59/2007 (H1N1)) infected in HFF by neutral red assay; type: functional, organism-based
[5] = Cytotoxicity against human HuH7 cells assessed as effect on cellular GAPDH RNA level after 8 days by quantitative real-time PCR; type: cell-based, Huh-7
[6] = Cytotoxicity against HFF; type: cell-based; settings: human, HFF cells
[7] = Cytotoxicity against human HepAD38 cells; type: cell-based
[8] = Cytotoxicity against human HepG2 cells assessed as inhibition of mitochondrial DNA synthesis; type: cell-based
How it was run: (§1)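 HepG2 or CEM cells incubated 14 days with compound up to 100 μM, ddC as control. Medium and compound replenished on days 7 and 11. Mitochondrial COXII gene and nuclear rDNA measured by multiplex quantitative RT-PCR.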

[9] = Cytotoxicity against human CEM cells assessed as inhibition of mitochondrial DNA synthesis; type: cell-based; settings: CEM (CCRF-CEM) cells; how it was run: as §1
[10] = target: T2, DNA-directed RNA polymerase II subunit RPB1; test: Inhibition of human RNA polymerase at 2 uM
[11] = tested on: Hepatitis C virus; test: Antiviral activity against Hepatitis C virus assessed as log reduction in viral RNA at 1 uM after 3 weeks; type: functional, Hepacivirus hominis
How it was run: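 ET-lunet replicon cells seeded at 1 × 10^5/well without G418, treated at 0.1, 1 or 2 μM (final DMSO 0.5%). Passaged 1:3–1:4 every 3–4 days for 3 weeks with fresh compound. Then compound withdrawn and cells grown 3 more weeks in 0.25 mg/ml G418. HCV RNA by RT-PCR (ΔΔCt vs rRNA and DMSO controls, log change). Colonies fixed in formaldehyde and stained with crystal violet at 6 weeks.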

`C[C@@]1(F)[C@H](O)[C@@H](COP(=O)(O)OP(=O)(O)OP(=O)(O)O)O[C@H]1n1ccc(=O)[nH]c1=O` [GS-461203] gave an IC50 [1] greater than 1000 µM and an IC50 [2] greater than 500 µM.
With `CC(C)OC(=O)[C@H](C)NP(=O)(OC[C@H]1O[C@@H](n2ccc(=O)[nH]c2=O)[C@](C)(F)[C@@H]1O)Oc1ccccc1` (some centres not stated) the EC50 [3] was 0.43 µM, the EC90 [3] was 1.22 µM and the EC50 [4] was greater than 100 µM. The CC50 at 192 h [5] was greater than 100 µM, the CC50 [6] was greater than 100 µM and the CC50 [7] was greater than 100 µM. It also gave a CC90 [8] of less than 3 µM, a CC90 [9] of less than 3 µM and a fold change (FC) [10] of 5. The FC [11] was 4.
